ChEMBL document CHEMBL1130433, “Effects of log P and phenyl ring conformation on the binding of 5-phenylhydantoins to the voltage-dependent sodium channel” (J Med Chem, 1997)

target: Sodium channel alpha subunits; brain (Types I, II, III) (Rattus norvegicus, UniProt P04775+P04774+P08104); test: Inhibition of [3H]BTX-B binding to Neuronal voltage-dependent sodium channel of rat cerebral cortex synaptoneurosomes; type: tissue-based
Summary of the method: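 Ice-cold buffer dilution, GF/C filtration, scintillation counting. Nonspecific binding measured with 300 μM veratridine. Triplicates with a 40 μM DPH control tube. IC50 by Probit analysis, excluding points below 10% or above 90% inhibition.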

| SMILES | IC50 |
| --- | --- |
| O=C1NC(=O)C2(CCCc3ccccc32)N1 (centres undefined) | 851 µM |
| O=C1NC(=O)C2(CCc3ccccc32)N1 (centres undefined) | 2112 µM |
| O=C1NC(=O)C2(CCCCCc3ccccc32)N1 (centres undefined) | 251 µM |
| CC12C(=O)NC(=O)N1CCc1ccccc12 (centres undefined) | 250 µM |
| CCN1C(=O)NC(=O)[C@@]1(C)c1ccccc1 | 720 µM |
| CCCCC1(c2ccccc2C)NC(=O)NC1=O (centres undefined) | 225 µM |
| CCCCC1(c2ccc(C)cc2)NC(=O)NC1=O (centres undefined) | 95 µM |
| O=C1NC(=O)C2(CCCCc3ccccc32)N1 (centres undefined) | 251 µM |
| CCCCC1(c2cccc(C)c2)NC(=O)NC1=O (centres undefined) | 58 µM |
